Holding throughout (type): functional, cell membranes
The target of assay [1] is T1, P2Y purinoceptor 1 (Meleagris gallopavo, UniProt P49652). The assay can be described thus: Concentration at which 50% of the maximal effect (stimulation of PLC at P2Y1 receptor in the turkey erythrocyte membranes) is reached.
In assay [2] the target is P2Y purinoceptor 1 (Meleagris gallopavo) (UniProt P49652). The assay can be described thus: Antagonist activity for inhibition of PLC elicited by 10 nM 2-MeSADP at P2Y purinoceptor 1 in turkey erythrocyte membranes. In short, it runs like this: (§1)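 [3H]inositol-labeled turkey erythrocyte ghosts in pH 7.0 Hepes medium with 1 μM GTPγS were incubated 5 min at 30 °C with test nucleotide plus 10 nM 2-MeSADP. Total [3H]inositol phosphates were separated by anion-exchange. […] Maximal inhibition is 100 minus residual stimulation at the highest concentration; n = 3 unless stated. "No effect" means none at 100 μM.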
P2Y purinoceptor 1 (Meleagris gallopavo), sequence (P49652 whole entry): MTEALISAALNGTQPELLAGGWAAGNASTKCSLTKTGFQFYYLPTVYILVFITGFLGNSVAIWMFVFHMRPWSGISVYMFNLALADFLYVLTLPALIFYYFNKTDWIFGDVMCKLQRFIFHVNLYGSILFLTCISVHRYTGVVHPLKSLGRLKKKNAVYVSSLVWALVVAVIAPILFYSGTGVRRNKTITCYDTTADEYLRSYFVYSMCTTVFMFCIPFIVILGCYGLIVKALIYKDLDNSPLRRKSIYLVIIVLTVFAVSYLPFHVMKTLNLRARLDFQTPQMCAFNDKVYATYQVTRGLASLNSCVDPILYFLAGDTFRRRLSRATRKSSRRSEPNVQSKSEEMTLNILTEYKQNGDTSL

The target in assay [3] is T1, P2Y purinoceptor 1. The assay can be described thus: In vitro antagonist activity at P2Y1 receptor in turkey erythrocyte membranes. In short, it runs like this:
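[3H]inositol-labeled turkey erythrocyte ghosts in pH 7.0 Hepes medium with 1 μM GTPγS were incubated 5 min at 30 °C with test nucleotide plus 10 nM 2-MeSADP. Total [3H]inositol phosphates were separated by anion-exchange. Maximal inhibition is 100 minus residual stimulation at the highest concentration; n = 3 unless stated. "No effect" means none at 100 μM.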

The target in assay [4] is P2Y purinoceptor 1 (Meleagris gallopavo) (UniProt P49652). The assay can be described thus: Agonist activity for stimulation of PLC at P2Y purinoceptor 1 in the turkey erythrocyte membranes.
Assay [5] deals with T1, P2Y purinoceptor 1. The experiment in a line: Concentration at which 50% of the maximal effect (stimulation of PLC at P2Y1 receptor in the turkey erythrocyte membranes) is reached; Low potency agonist.
Assay [6] has as its target P2Y purinoceptor 1 (Meleagris gallopavo) (UniProt P49652). The assay can be described thus: Antagonist activity for inhibition of PLC elicited by 10 nM 2-MeSADP at P2Y purinoceptor 1 in the turkey erythrocyte membranes; No effect, low potency. An outline of the steps:
as §1

For assay [7] the target is unchanged. The experiment in a line: In vitro agonist activity at P2Y1 receptor in turkey erythrocyte membranes; No effect at 100 uM.
For assay [8] the target is unchanged. The assay can be described thus: Antagonist activity for inhibition of PLC elicited by 10 nM 2-MeSADP at P2Y purinoceptor 1 in the turkey erythrocyte membranes; No effect. An outline of the steps: as §1

pEC50, pIC50: −log10 of the molar value. Calls of active or inactive are those of the source. The rule behind the calls is not given here.

The pEC50 is −log10 of the EC50, conventionally taken in molar units. Usually inhibition stands for the percentage by which the read-out fell short of the control. What is called pIC50 is the negative decadic logarithm of the IC50, by convention in mol/L.

T1 sequence (P49652 whole entry): as above

In turn, `Nc1ncnc2c1ncn2[C@@H]1C[C@H](COP(=O)(O)O)[C@@H](OP(=O)(O)O)C1` had a pEC50 at P2Y purinoceptor 1 [1] of 5.14. Moreover, in assay [2], the inhibition is 73%. In addition, the pIC50 against P2Y purinoceptor 1 [3] is 5.60. This compound had an Increase in assay [4] of 27%.

As to `CCCSc1nc(N)c2ncn([C@H]3C[C@H](OP(=O)(O)O)[C@@H](COP(=O)(O)O)O3)c2n1`, the pEC50 at P2Y purinoceptor 1 [1] was 5.77. This compound also came in with an inhibition in assay [2] of 46%. Moreover, the Increase in assay [4] stood at 53%.

As for `[N-]=[N+]=N[C@H]1[C@@H](OP(=O)(O)O)[C@H](n2cnc3c(N)ncnc32)O[C@@H]1COP(=O)(O)OP(=O)(O)OP(=O)(O)O`, the EC50 entry at P2Y purinoceptor 1 [5] is reported as “Partial agonist”. The inhibition entry in assay [6] is “inactive”. The Increase in assay [4] came to 49%.

On to `CCSc1nc(N)c2ncn([C@H]3C[C@H](OP(=O)(O)O)[C@@H](COP(=O)(O)O)O3)c2n1`, for which the pEC50 on P2Y purinoceptor 1 [1] was 5.70. For the same compound, in assay [2], the inhibition turned out to be 84%. The compound further gave a pIC50 against P2Y purinoceptor 1 [3] of 5.34. For the same compound, the Increase in assay [4] was determined as 16%.

The compound `CSc1nc(N)c2ncn([C@H]3C[C@H](OP(=O)(O)O)[C@@H](COP(=O)(O)O)O3)c2n1` registered an inhibition in assay [2] of 78%. The compound further gave a pIC50 against P2Y purinoceptor 1 [3] of 5.72. In assay [4], the Increase came to 22%.

On to `CNc1nc(I)nc2c1ncn2[C@H]1C[C@H](OP(=O)(O)O)[C@@H](COP(=O)(O)O)O1`, for which the pEC50 on P2Y purinoceptor 1 [1] was 5.35. In assay [2], this compound returned an inhibition of 87%. For the same compound, on P2Y purinoceptor 1 [3], the pIC50 was 6.05. Moreover, in assay [4], the Increase is 13%.

Consider `CSc1nc2c(N)ncnc2n1[C@H]1C[C@H](OP(=O)(O)O)[C@@H](COP(=O)(O)O)O1`, for which the Increase entry in assay [7] was “inactive”. In addition, the inhibition entry in assay [6] is “inactive”.

For `O=c1[nH]c(=O)n([C@H]2C[C@H](OP(=O)(O)O)[C@@H](COP(=O)(O)O)O2)cc1F`, the Increase result in assay [7] was “inactive”. Further, in assay [8], the inhibition entry is “inactive”.

`CNc1nc(N)nc2c1ncn2[C@H]1C[C@H](OP(=O)(O)O)[C@@H](COP(=O)(O)O)O1` came in with an inhibition in assay [2] of 96%. Moreover, the pIC50 against P2Y purinoceptor 1 [3] is 5.73. In assay [4], this compound came in with an Increase of 4%.

On to `CNc1ncnc2c1ncn2[C@H]1C[C@@H]2OP(=O)(O)OP(=O)(O)OC[C@H]2O1`, for which the Increase result in assay [7] was “inactive”. Besides, the inhibition result in assay [6] is “inactive”.

With `O=c1ccn([C@H]2C[C@H](OP(=O)(O)O)[C@@H](COP(=O)(O)O)O2)c(=O)[nH]1`, the Increase result in assay [7] is “inactive”. The inhibition entry in assay [8] was “inactive”.

In turn, `CNc1ncnc2c1ncn2[C@H]1C[C@@H]2OP(=O)(O)OP(=O)(O)OP(=O)(O)OP(=O)(O)OC[C@H]2O1` gave a pEC50 at P2Y purinoceptor 1 [1] of 7.70. The same compound yielded an inhibition in assay [2] of 87%. On P2Y purinoceptor 1 [3], this compound gave a pIC50 of 6.80. This compound showed an Increase in assay [4] of 14%.

`CONc1ncnc2c1ncn2[C@H]1C[C@H](OP(=O)(O)O)[C@@H](COP(=O)(O)O)O1`: the Increase result in assay [7] was “inactive”. Also, in assay [6], the inhibition entry is “inactive”. The compound further had a pIC50 on P2Y purinoceptor 1 [3] below 4.00.

`CNc1nc(N)nc2c1ncn2[C@@H]1C[C@H](COP(=O)(O)O)[C@@H](OP(=O)(O)O)C1` gave a pEC50 on P2Y purinoceptor 1 [1] of 5.19. This compound also came in with an inhibition in assay [2] of 74%. The pIC50 against P2Y purinoceptor 1 [3] is 5.27. This compound had an Increase in assay [4] of 26%.

With `CCCCCCSc1nc(NC)c2ncn([C@H]3C[C@H](OP(=O)(O)O)[C@@H](COP(=O)(O)O)O3)c2n1`, the Increase entry in assay [7] was “inactive”. Moreover, the inhibition in assay [2] was 100%. On P2Y purinoceptor 1 [3], this compound had a pIC50 of 5.47.

For `COc1nc2c(N)ncnc2n1[C@H]1C[C@H](OP(=O)(O)O)[C@@H](COP(=O)(O)O)O1`, the Increase entry in assay [7] is “inactive”. In addition, the inhibition result in assay [8] is “inactive”.

In the case of `CNc1nc2c(N)ncnc2n1[C@H]1C[C@H](OP(=O)(O)O)[C@@H](COP(=O)(O)O)O1`, the Increase result in assay [7] was “inactive”. Besides, the inhibition entry in assay [6] is “inactive”.

For the compound `C=Cc1nc2c(N)ncnc2n1[C@H]1C[C@H](OP(=O)(O)O)[C@@H](COP(=O)(O)O)O1`, the Increase result in assay [7] is “inactive”. The inhibition in assay [2] came to 59%. The compound further showed a pIC50 against P2Y purinoceptor 1 [3] of 4.51.

In turn, `CCCSc1nc(NC)c2ncn([C@H]3C[C@H](OP(=O)(O)O)[C@@H](COP(=O)(O)O)O3)c2n1` came in with an inhibition in assay [2] of 94%. Also, the pIC50 on P2Y purinoceptor 1 [3] was 6.35. The compound also yielded an Increase in assay [4] of 7%.

Consider `Cc1nc2c(N)ncnc2n1[C@H]1C[C@H](OP(=O)(O)O)[C@@H](COP(=O)(O)O)O1`, for which the Increase result in assay [7] was “inactive”. Further, in assay [2], the inhibition amounted to 53%. This compound also showed a pIC50 at P2Y purinoceptor 1 [3] of 4.12.

For the compound `Nc1nc2c(ncn2[C@H]2C[C@H](OP(=O)(O)O)[C@@H](COP(=O)(O)O)O2)c(=O)[nH]1`, the Increase entry in assay [7] is “inactive”. This compound returned an inhibition in assay [2] of 93%. The pIC50 against P2Y purinoceptor 1 [3] is 4.83.

`Nc1ncnc2c1ncn2[C@H]1C[C@H](OP(=O)(O)O)[C@@H](COCP(=O)(O)O)O1` had a pEC50 on P2Y purinoceptor 1 [1] of 4.56. Besides, the inhibition in assay [2] is 78%. Also, the pIC50 against P2Y purinoceptor 1 [3] is 4.71. Besides, in assay [4], the Increase worked out at 22%.

Take `COP(=O)(O)OC[C@H]1O[C@@H](n2cnc3c(N)ncnc32)C[C@@H]1OP(=O)(O)OC`: the Increase entry in assay [7] was “inactive”. In addition, the inhibition entry in assay [8] was “inactive”.

`Nc1nc(Cl)nc2c1ncn2[C@H]1C[C@H](OP(=O)(O)O)[C@@H](COP(=O)(O)O)O1`: the inhibition in assay [2] was 80%. In assay [4], this compound came in with an Increase of 19%.

Regarding `Nc1ncnc2c1ncn2[C@H]1C[C@H](OP(=O)(O)O)[C@@H](COP(=O)(O)O)O1`, in assay [2], the inhibition was determined as 87%. Besides, the Increase in assay [4] was 12%.

Take `Nc1ncnc2c1ncn2[C@@H]1CO[C@H](COP(=O)(O)O)[C@@H](OP(=O)(O)O)C1`: on P2Y purinoceptor 1 [1], the pEC50 is 5.52. In addition, the inhibition entry in assay [8] is “inactive”. In assay [4], the Increase was determined as 100%.

With `C=CCSc1nc(NC)c2ncn([C@H]3C[C@H](OP(=O)(O)O)[C@@H](COP(=O)(O)O)O3)c2n1`, the Increase entry in assay [7] was “inactive”. In addition, in assay [2], the inhibition turned out to be 97%. Also, on P2Y purinoceptor 1 [3], the pIC50 was 6.32.

As for `[N-]=[N+]=N[C@H]1[C@@H](OP(=O)(O)O)[C@H](n2cnc3c(N)ncnc32)O[C@@H]1COP(=O)(O)O`, in assay [8], the inhibition result is “inactive”. Further, at P2Y purinoceptor 1 [5], the EC50 entry is “Partial agonist”. Further, the Increase in assay [4] was 46%.

As to `Nc1ccn([C@H]2C[C@H](OP(=O)(O)O)[C@@H](COP(=O)(O)O)O2)c(=O)n1`, the Increase result in assay [7] is “inactive”. In addition, in assay [8], the inhibition result is “inactive”.

Take `CNc1nc(SC)nc2c1ncn2[C@H]1C[C@H](OP(=O)(O)O)[C@@H](COP(=O)(O)O)O1`: the inhibition in assay [2] worked out at 94%. Besides, at P2Y purinoceptor 1 [3], the pIC50 was 6.44. The same compound came in with an Increase in assay [4] of 6%.

For `CNc1nc(Cl)nc2c1ncn2[C@H]1C[C@H](OP(=O)(O)O)[C@@H](COP(=O)(O)O)O1`, the Increase entry in assay [7] is “inactive”. The inhibition in assay [2] turned out to be 95%. The compound further showed a pIC50 at P2Y purinoceptor 1 [3] of 6.69.

`Nc1ncnc2c1ncn2[C@H]1C[C@H](O)[C@@H](COP(=O)(O)O)[S+]1[O-]` (stereo partly specified): the Increase entry in assay [7] is “inactive”. Moreover, the inhibition result in assay [8] is “inactive”.

As to `Cc1cn([C@H]2C[C@H](OP(=O)(O)O)[C@@H](COP(=O)(O)O)O2)c(=O)[nH]c1=O`, the Increase entry in assay [7] was “inactive”. Besides, in assay [8], the inhibition entry is “inactive”.

In the case of `Nc1ncnc2c1ncn2[C@H]1C[C@H](OP(=O)(O)O)[C@@H](COP(=O)(O)O)S1`, on P2Y purinoceptor 1 [1], the pEC50 is 4.91. This compound also registered an inhibition in assay [2] of 38%. Further, the Increase in assay [4] was found to be 56%.

`CNc1ccnc2c1ncn2[C@H]1C[C@H](OP(=O)(O)O)[C@@H](COP(=O)(O)O)O1`: the Increase entry in assay [7] is “inactive”. The compound also registered an inhibition in assay [2] of 96%. The same compound showed a pIC50 against P2Y purinoceptor 1 [3] of 6.04.

Regarding `CCSc1nc(NC)c2ncn([C@H]3C[C@H](OP(=O)(O)O)[C@@H](COP(=O)(O)O)O3)c2n1`, in assay [7], the Increase result is “inactive”. In addition, the inhibition in assay [2] was found to be 94%. At P2Y purinoceptor 1 [3], this compound showed a pIC50 of 6.01.

In turn, `Nc1ncnc2c1ncn2[C@@H]1O[C@H](COP(=O)(O)O)[C@@H](OP(=O)(O)O)[C@H]1O` gave a pEC50 at P2Y purinoceptor 1 [1] of 5.63. This compound also returned an inhibition in assay [2] of 56%. Moreover, the pIC50 against P2Y purinoceptor 1 [3] is 4.83. The compound also returned an Increase in assay [4] of 44%.

The record behind these values is ChEMBL document CHEMBL1132720 (J Med Chem, 1999).
